# Tests used:
# Type in all cases: functional
# MDA-MB-468 = assay: Cytotoxicity against human MDA-MB-468 cells assessed as growth inhibition after 48 hrs by SRB assay
# Method in brief: (§1)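 NCI 60-cell-line screen, five-dose stage: each cell line exposed for 48 h to five concentrations spanning five log steps; cellular protein measured by sulforhodamine B colorimetry. A time-zero cell control and plates without drug are used to derive GI50, TGI and LC50 from log-concentration dose-response curves.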
# BT-549 = assay: Cytotoxicity against human BT549 cells assessed as growth inhibition after 48 hrs by SRB assay
# Method in brief: (§2)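 NCI 60-cell-line five-dose screen at […]. Drug exposure was 48 h, followed by sulforhodamine B protein staining. GI50, TGI and LC50 were calculated against a time-zero control and untreated plates, with dose–response curves plotted from log10 concentration.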
# MDA-MB-231 = assay: Cytotoxicity against human MDA-MB-231 cells assessed as growth inhibition after 48 hrs by SRB assay; method in brief: as §1
# PC-3 = assay: Cytotoxicity against human PC3 cells assessed as growth inhibition after 48 hrs by SRB assay; method in brief: as §1
# TK-10 = assay: Cytotoxicity against human TK10 cells assessed as growth inhibition after 48 hrs by SRB assay
# Method in brief: (§3)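 NCI 60-cell-line screen, two stages. Five-dose testing at […]. Cellular protein measured by sulforhodamine B colorimetry after 48 h drug exposure. A time-zero control and drug-free plates are used to derive GI50, TGI and LC50 from dose-response curves plotted as log10 concentration per cell line.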
# ACHN = assay: Cytotoxicity against human ACHN cells assessed as growth inhibition after 48 hrs by SRB assay; method in brief: as §2
# A498 = assay: Cytotoxicity against human A498 cells assessed as growth inhibition after 48 hrs by SRB assay; method in brief: as §2
# IGROV-1 = assay: Cytotoxicity against human IGROV1 cells assessed as growth inhibition after 48 hrs by SRB assay; method in brief: as §2
# [1] = (§4) Cytotoxicity against human UACC257 cells assessed as growth inhibition after 48 hrs by SRB assay; conditions: UACC-257, 48 h; method in brief: as §3
# UACC-257 = assay: as §4; method in brief: as §3
# SK-MEL-28 = assay: Cytotoxicity against human SK-MEL-28 cells assessed as growth inhibition after 48 hrs by SRB assay; method in brief: as §1
# MDA-MB-435 = assay: Cytotoxicity against human MDA-MB-435 cells assessed as growth inhibition after 48 hrs by SRB assay; method in brief: as §1
# M14 = assay: Cytotoxicity against human M14 cells assessed as growth inhibition after 48 hrs by SRB assay; method in brief: as §2
# U-251 = assay: Cytotoxicity against human U251 cells assessed as growth inhibition after 48 hrs by SRB assay; method in brief: as §3
# SF-295 = assay: Cytotoxicity against human SF295 cells assessed as growth inhibition after 48 hrs by SRB assay; method in brief: as §1
# SF-268 = assay: Cytotoxicity against human SF268 cells assessed as growth inhibition after 48 hrs by SRB assay; method in brief: as §1
# KM12 = assay: Cytotoxicity against human KM12 cells assessed as growth inhibition after 48 hrs by SRB assay; method in brief: as §2
# HCT-15 = assay: Cytotoxicity against human HCT15 cells assessed as growth inhibition after 48 hrs by SRB assay; method in brief: as §2
# NCI-H522 = assay: Cytotoxicity against human NCI-H522 cells assessed as growth inhibition after 48 hrs by SRB assay; method in brief: as §1
# NCI-H322M = assay: Cytotoxicity against human NCI-H322M cells assessed as growth inhibition after 48 hrs by SRB assay; method in brief: as §1
# HOP-62 = assay: Cytotoxicity against human HOP62 cells assessed as growth inhibition after 48 hrs by SRB assay; method in brief: as §2
# SR = assay: Cytotoxicity against human SR cells assessed as growth inhibition after 48 hrs by SRB assay; method in brief: as §3
# RPMI-8226 = assay: Cytotoxicity against human RPMI8226 cells assessed as growth inhibition after 48 hrs by SRB assay; method in brief: as §1
# MOLT-4 = assay: Cytotoxicity against human MOLT4 cells assessed as growth inhibition after 48 hrs by SRB assay; method in brief: as §1
# OVCAR-3 = assay: Cytotoxicity against human OVCAR3 cells assessed as cell growth at 10 uM after 48 hrs by SRB assay; conditions: OVCAR-3, 48 h, read-out: Activity
# Method in brief: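 First stage of the NCI 60 human tumour cell line screen: a single dose is tested against every line. Cell growth is read as cellular protein by sulforhodamine B colorimetry after 48 h of drug exposure, with reference to a time-zero control and to untreated plates.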
# HT-29 = assay: Cytotoxicity against human HT-29 cells assessed as cell growth at 10 uM after 48 hrs by SRB assay; conditions: HT-29, 48 h, read-out: Activity
smiles,measurement,setting,value
CCCSc1nc2ccc3c(c2[nH]1)C(=O)c1ccccc1C3=O,growth inhibition (GI),MDA-MB-468,Dose-dependent effect
same,GI50,"MDA-MB-468; MDA-MB-468, 48 h",6.38 µM
same,LC50,"MDA-MB-468; MDA-MB-468, 48 h",> 100 µM
same,TGI,"MDA-MB-468; MDA-MB-468, 48 h",> 100 µM
same,growth inhibition (GI),BT-549,Dose-dependent effect
same,GI50,"BT-549; BT-549, 48 h",33.4 µM
same,LC50 (concentration killing 50% of cells),"BT-549; BT-549, 48 h",> 100 µM
same,TGI,"BT-549; BT-549, 48 h",> 100 µM
same,growth inhibition (GI),MDA-MB-231,Dose-dependent effect
same,GI50,"MDA-MB-231; MDA-MB-231, 48 h",5.14 µM
same,LC50,"MDA-MB-231; MDA-MB-231, 48 h",> 100 µM
same,TGI,"MDA-MB-231; MDA-MB-231, 48 h",> 100 µM
same,growth inhibition (GI),PC-3,Dose-dependent effect
same,GI50,"PC-3; PC-3, 48 h",11.3 µM
same,LC50,"PC-3; PC-3, 48 h",> 100 µM
same,TGI,"PC-3; PC-3, 48 h",> 100 µM
same,growth inhibition (GI),TK-10,Dose-dependent effect
same,GI50,"TK-10; TK-10, 48 h",3.25 µM
same,LC50,"TK-10; TK-10, 48 h",> 100 µM
same,TGI,"TK-10; TK-10, 48 h",21.6 µM
same,GI50,ACHN,2.69 µM
same,TGI,ACHN,42.8 µM
same,growth inhibition (GI),ACHN,Dose-dependent effect
same,CC50,ACHN; read-out: LC50 (the source's name),> 100 µM
same,growth inhibition (GI),A498,Dose-dependent effect
same,GI50,"A498; A498, 48 h",13.9 µM
same,TGI,"A498; A498, 48 h",> 100 µM
same,CC50,"A498; A498, 48 h, read-out: LC50 (the source's name)",> 100 µM
same,growth inhibition (GI),IGROV-1,Dose-dependent effect
same,GI50,"IGROV-1; IGROV-1, 48 h",4.03 µM
same,LC50,"IGROV-1; IGROV-1, 48 h",> 100 µM
same,TGI,"IGROV-1; IGROV-1, 48 h",> 100 µM
same,GI50,[1],> 100 µM
same,LC50,[1],> 100 µM
same,TGI,[1],> 100 µM
same,growth inhibition (GI),UACC-257,Dose-dependent effect
same,growth inhibition (GI),SK-MEL-28,Dose-dependent effect
same,GI50,"SK-MEL-28; SK-MEL-28, 48 h",> 100 µM
same,LC50,"SK-MEL-28; SK-MEL-28, 48 h",> 100 µM
same,TGI,"SK-MEL-28; SK-MEL-28, 48 h",> 100 µM
same,growth inhibition (GI),MDA-MB-435,Dose-dependent effect
same,GI50,"MDA-MB-435; MDA-MB-435, 48 h",> 100 µM
same,LC50,"MDA-MB-435; MDA-MB-435, 48 h",> 100 µM
same,TGI,"MDA-MB-435; MDA-MB-435, 48 h",> 100 µM
same,growth inhibition (GI),M14,Dose-dependent effect
same,GI50,"M14; M14, 48 h",> 100 µM
same,LC50,"M14; M14, 48 h",> 100 µM
same,TGI,"M14; M14, 48 h",> 100 µM
same,growth inhibition (GI),U-251,Dose-dependent effect
same,GI50,"U-251; U-251, 48 h",7.05 µM
same,TGI,"U-251; U-251, 48 h",> 100 µM
same,CC50,"U-251; U-251, 48 h, read-out: LC50 (the source's name)",> 100 µM
same,growth inhibition (GI),SF-295,Dose-dependent effect
same,GI50,"SF-295; SF-295, 48 h",3.19 µM
same,LC50,"SF-295; SF-295, 48 h",> 100 µM
same,TGI,"SF-295; SF-295, 48 h",60.2 µM
same,growth inhibition (GI),SF-268,Dose-dependent effect
same,GI50,"SF-268; SF-268, 48 h",3.71 µM
same,LC50 (concentration killing 50% of cells relative to time zero),"SF-268; SF-268, 48 h",> 100 µM
same,TGI,"SF-268; SF-268, 48 h",> 100 µM
same,growth inhibition (GI),KM12,Dose-dependent effect
same,GI50,"KM12; KM12, 48 h",> 100 µM
same,TGI,"KM12; KM12, 48 h",> 100 µM
same,CC50,"KM12; KM12, 48 h, read-out: LC50 (the source's name)",> 100 µM
same,growth inhibition (GI),HCT-15,Dose-dependent effect
same,GI50,"HCT-15; HCT-15, 48 h",> 100 µM
same,LC50 (concentration killing 50% of cells),"HCT-15; HCT-15, 48 h",> 100 µM
same,TGI,"HCT-15; HCT-15, 48 h",> 100 µM
same,growth inhibition (GI),NCI-H522,Dose-dependent effect
same,GI50,"NCI-H522; NCI-H522, 48 h",11.6 µM
same,TGI,"NCI-H522; NCI-H522, 48 h",> 100 µM
same,CC50,"NCI-H522; NCI-H522, 48 h, read-out: LC50 (the source's name)",> 100 µM
same,GI50,NCI-H322M,> 100 µM
same,LC50 (concentration killing 50% of cells relative to time zero),NCI-H322M,> 100 µM
same,TGI,NCI-H322M,> 100 µM
same,growth inhibition (GI),NCI-H322M,Dose-dependent effect
same,growth inhibition (GI),HOP-62,Dose-dependent effect
same,GI50,"HOP-62; HOP-62, 48 h",1.94 µM
same,LC50 (concentration killing 50% of cells relative to time zero),"HOP-62; HOP-62, 48 h",9.36 µM
same,TGI,"HOP-62; HOP-62, 48 h",4.27 µM
same,GI50,SR,4.63 µM
same,LC50 (50% lethal concentration),SR,> 100 µM
same,TGI,SR,> 100 µM
same,growth inhibition (GI),SR,Dose-dependent effect
same,growth inhibition (GI),RPMI-8226,Dose-dependent effect
same,GI50,"RPMI-8226; RPMI-8226, 48 h",> 100 µM
same,LC50 (concentration causing 50% net cell kill),"RPMI-8226; RPMI-8226, 48 h",> 100 µM
same,TGI,"RPMI-8226; RPMI-8226, 48 h",> 100 µM
same,growth inhibition (GI),MOLT-4,Dose-dependent effect
same,GI50,"MOLT-4; MOLT-4, 48 h",> 100 µM
same,LC50 (50% lethal concentration),"MOLT-4; MOLT-4, 48 h",> 100 µM
same,TGI,"MOLT-4; MOLT-4, 48 h",> 100 µM
same,growth at 10 µM,OVCAR-3,62.7%
same,growth at 10 µM,HT-29,75.1%
O=C1c2ccccc2C(=O)c2c1ccc1[nH]c(=S)[nH]c21,growth at 10 µM,OVCAR-3,86.9%
same,growth at 10 µM,HT-29,104%

# Source: ChEMBL document CHEMBL3120102, “Structure-based design, synthesis and biological evaluation of novel anthra[1,2-d]imidazole-6,11-dione homologues as potential antitumor agents” (2013)
